SMILES strings stand for the structures. Calls of active or inactive are those of the source. No cut-off for these calls is given here. Some results are limits rather than exact numbers.

For assay [1], the target named is Cyclin-dependent kinase 1/cyclin B1 (Homo sapiens, UniProt P06493). Put plainly: Inhibition of CDK1/cyclin B by MESACUP assay. Type of assay: protein-complex assay.
Assay [2] can be described thus: Inhibition of FGFR upto 50 uM.
A short description of assay [3]: Inhibition of CDK1/cyclin A at 50 uM.
In assay [4] the target is T1, Cyclin-dependent kinase 1/cyclin B1 (Homo sapiens) (UniProt P06493+P14635). Put plainly: Inhibition of CDK1/cyclin B at 30 uM. Type of assay: protein-complex assay.
T1 sequence (P06493 whole entry, looked up): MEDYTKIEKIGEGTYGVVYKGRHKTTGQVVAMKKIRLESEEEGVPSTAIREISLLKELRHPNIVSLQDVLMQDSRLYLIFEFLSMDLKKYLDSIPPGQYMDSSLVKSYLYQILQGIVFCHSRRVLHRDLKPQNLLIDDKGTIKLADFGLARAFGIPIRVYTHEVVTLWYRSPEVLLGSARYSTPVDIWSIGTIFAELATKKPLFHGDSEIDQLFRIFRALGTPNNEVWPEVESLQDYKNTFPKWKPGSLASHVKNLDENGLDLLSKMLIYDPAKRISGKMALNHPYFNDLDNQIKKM
T1 sequence (P14635 whole entry, looked up): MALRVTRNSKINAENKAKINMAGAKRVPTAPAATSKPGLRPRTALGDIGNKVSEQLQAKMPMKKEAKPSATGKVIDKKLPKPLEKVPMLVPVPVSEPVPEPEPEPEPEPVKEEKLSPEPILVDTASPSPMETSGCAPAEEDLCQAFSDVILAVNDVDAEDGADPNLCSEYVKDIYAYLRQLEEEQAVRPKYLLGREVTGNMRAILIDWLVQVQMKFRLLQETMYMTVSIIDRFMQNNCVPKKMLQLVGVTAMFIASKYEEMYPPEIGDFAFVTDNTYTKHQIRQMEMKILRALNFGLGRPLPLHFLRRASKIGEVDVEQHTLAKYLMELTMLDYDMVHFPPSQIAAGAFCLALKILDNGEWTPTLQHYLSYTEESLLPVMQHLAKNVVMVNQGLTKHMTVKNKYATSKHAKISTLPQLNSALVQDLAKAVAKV
The target in assay [5] is T1, Cyclin-dependent kinase 1/cyclin B1 (Homo sapiens). Nature of the assay: Inhibition of CDK1/cyclin B at 100 uM. It counts as protein-complex assay. Summed up: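 CDK1/cyclin B complex activity measured in vitro with the MESACUP cdc2 kinase assay kit. Compounds were tested at 100 µM. Activity was expressed as % CDK1 activity relative to untreated control samples, as mean ± SEM, with statistical comparison against control (P < 0.05, P < 0.001).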

A short description of assay [6]: Inhibition of CDK1/cyclin E at 50 uM.
Assay [7] has as its target Angiopoietin-1 receptor (Homo sapiens) (UniProt Q02763). Put plainly: Inhibition of Tie2 upto 50 uM.
The nature of assay [8]: Inhibition of IGFR upto 50 uM.
In assay [9] the target is Vascular endothelial growth factor receptor 3 (Homo sapiens) (UniProt P35916). Nature of the assay: Inhibition of Flt4 upto 50 uM.
Sequence of Vascular endothelial growth factor receptor 3 (Homo sapiens) (P35916 whole entry): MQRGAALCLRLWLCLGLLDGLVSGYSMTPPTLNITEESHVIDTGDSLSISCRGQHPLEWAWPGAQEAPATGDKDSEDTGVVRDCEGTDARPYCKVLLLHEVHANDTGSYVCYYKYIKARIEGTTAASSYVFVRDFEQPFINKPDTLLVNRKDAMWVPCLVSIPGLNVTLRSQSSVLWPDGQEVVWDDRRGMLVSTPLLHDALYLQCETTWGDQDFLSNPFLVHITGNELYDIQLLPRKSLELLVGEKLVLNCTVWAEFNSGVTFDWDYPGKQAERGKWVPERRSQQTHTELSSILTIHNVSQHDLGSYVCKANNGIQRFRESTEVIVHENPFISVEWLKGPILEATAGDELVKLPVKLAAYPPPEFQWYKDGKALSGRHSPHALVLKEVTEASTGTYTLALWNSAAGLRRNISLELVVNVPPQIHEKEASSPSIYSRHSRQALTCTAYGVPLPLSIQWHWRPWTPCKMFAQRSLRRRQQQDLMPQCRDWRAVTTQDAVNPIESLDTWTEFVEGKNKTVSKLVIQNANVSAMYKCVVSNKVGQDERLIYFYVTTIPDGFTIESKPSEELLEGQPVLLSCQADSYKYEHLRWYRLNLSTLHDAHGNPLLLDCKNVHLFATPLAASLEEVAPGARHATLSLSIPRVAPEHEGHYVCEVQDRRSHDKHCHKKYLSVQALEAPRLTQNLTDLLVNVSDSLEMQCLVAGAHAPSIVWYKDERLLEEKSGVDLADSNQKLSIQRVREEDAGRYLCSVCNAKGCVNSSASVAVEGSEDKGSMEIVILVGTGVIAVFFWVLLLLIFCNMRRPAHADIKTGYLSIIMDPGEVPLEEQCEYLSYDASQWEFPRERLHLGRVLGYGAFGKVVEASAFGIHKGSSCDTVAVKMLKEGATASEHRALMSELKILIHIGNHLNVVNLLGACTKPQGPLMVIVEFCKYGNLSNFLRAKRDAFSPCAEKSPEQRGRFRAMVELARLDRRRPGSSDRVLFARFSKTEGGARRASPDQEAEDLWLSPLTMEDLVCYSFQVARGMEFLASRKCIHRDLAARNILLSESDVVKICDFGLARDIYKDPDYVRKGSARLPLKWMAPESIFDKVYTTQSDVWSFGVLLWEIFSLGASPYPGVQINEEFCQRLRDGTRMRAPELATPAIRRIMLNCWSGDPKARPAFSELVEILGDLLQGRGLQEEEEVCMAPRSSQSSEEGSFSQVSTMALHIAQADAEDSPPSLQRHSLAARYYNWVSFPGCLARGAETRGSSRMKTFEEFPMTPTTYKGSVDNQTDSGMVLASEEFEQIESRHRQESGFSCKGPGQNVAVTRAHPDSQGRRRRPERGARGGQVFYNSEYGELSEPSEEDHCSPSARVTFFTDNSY
Assay [10] concerns the target Epidermal growth factor receptor (Homo sapiens) (UniProt P00533). Nature of the assay: Inhibition of EGFR upto 50 uM.
The target of assay [11] is Vascular endothelial growth factor receptor 2 (Homo sapiens) (UniProt P35968). Put plainly: Inhibition of KDR upto 50 uM.
Sequence of Vascular endothelial growth factor receptor 2 (Homo sapiens) (P35968 whole entry): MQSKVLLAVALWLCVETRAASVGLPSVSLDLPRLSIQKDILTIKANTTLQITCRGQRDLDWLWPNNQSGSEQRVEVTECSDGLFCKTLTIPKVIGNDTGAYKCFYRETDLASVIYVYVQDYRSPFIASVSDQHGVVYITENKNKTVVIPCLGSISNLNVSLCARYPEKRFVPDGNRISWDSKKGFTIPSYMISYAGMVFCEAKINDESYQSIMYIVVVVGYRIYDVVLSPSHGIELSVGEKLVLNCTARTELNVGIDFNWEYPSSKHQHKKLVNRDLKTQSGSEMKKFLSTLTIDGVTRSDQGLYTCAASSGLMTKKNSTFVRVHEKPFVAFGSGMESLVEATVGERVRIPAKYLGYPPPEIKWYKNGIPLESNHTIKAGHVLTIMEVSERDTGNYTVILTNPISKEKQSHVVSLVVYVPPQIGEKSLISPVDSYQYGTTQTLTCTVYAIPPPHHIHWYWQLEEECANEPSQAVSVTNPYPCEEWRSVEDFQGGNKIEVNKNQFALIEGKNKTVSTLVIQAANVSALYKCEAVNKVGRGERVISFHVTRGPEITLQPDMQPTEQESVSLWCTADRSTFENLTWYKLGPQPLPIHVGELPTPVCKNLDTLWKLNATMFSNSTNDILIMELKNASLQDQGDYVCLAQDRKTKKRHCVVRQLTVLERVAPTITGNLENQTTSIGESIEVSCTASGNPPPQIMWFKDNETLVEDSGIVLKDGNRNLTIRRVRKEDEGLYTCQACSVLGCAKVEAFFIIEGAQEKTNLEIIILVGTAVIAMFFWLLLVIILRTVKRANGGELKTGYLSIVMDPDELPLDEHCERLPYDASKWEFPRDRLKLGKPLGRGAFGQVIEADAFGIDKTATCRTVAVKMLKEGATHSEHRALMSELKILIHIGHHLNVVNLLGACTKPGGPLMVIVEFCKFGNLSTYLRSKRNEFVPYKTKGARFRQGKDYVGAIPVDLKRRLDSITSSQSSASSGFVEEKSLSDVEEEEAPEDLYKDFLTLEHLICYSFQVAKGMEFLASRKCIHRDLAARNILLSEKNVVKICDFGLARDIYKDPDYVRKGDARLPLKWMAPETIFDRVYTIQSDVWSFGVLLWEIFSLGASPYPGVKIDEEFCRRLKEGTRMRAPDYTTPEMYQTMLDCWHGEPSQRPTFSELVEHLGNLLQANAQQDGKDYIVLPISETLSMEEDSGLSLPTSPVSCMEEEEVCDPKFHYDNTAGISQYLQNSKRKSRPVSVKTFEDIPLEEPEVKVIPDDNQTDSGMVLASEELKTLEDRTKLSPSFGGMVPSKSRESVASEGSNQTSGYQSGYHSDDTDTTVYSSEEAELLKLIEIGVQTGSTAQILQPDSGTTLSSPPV

Sequence of Cyclin-dependent kinase 1/cyclin B1 (P06493 whole entry): as the sequence (P06493 whole entry, looked up) above
Sequence of Cyclin-dependent kinase 1/cyclin B1 (P14635 whole entry, further chain): as the sequence (P14635 whole entry, looked up) above
Sequence of Epidermal growth factor receptor (Homo sapiens) (P00533 whole entry): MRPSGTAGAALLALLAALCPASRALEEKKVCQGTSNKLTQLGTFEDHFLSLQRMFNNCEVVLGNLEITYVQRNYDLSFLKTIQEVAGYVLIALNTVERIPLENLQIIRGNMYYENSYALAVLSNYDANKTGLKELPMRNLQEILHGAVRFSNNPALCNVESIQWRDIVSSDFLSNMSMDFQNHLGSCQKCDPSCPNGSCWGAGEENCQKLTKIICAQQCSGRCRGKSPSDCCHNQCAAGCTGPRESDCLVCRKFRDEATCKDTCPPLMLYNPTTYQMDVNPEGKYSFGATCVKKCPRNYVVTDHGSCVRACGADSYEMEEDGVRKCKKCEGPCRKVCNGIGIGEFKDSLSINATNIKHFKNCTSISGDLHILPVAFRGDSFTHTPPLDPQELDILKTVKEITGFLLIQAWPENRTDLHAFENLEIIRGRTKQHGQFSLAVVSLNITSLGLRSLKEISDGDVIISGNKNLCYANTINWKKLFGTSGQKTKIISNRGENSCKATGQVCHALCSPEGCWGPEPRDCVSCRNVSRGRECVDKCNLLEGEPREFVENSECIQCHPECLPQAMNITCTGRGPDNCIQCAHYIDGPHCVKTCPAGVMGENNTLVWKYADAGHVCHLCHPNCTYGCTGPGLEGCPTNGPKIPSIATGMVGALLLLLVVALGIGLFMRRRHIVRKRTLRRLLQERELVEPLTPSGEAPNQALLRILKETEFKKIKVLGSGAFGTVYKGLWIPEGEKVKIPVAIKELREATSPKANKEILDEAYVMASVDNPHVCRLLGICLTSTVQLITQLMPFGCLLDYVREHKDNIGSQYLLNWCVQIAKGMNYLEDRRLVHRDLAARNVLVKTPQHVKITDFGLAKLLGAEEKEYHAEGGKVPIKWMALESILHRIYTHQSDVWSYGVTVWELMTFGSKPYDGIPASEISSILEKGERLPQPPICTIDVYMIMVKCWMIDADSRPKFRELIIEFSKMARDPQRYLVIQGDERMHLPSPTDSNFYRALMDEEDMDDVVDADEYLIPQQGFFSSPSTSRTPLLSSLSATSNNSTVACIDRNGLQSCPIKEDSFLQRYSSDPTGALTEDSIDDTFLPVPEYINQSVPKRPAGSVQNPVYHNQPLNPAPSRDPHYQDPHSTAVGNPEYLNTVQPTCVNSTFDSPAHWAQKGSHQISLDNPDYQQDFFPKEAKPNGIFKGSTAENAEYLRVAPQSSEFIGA

For orientation: IC50 means the point on the concentration scale where inhibition reaches its midpoint. In assay [1], `CCOC(=O)c1cc2ccc3c4ccc(Cl)cc4[nH]c3c2[nH]1` displayed an IC50 of more than 100 µM.

`CCOC(=O)c1cc2ccc3c4cc(C)ccc4[nH]c3c2[nH]1` showed an IC50 in assay [1] of more than 100 µM.

`CCOC(=O)c1cc2ccc3c4ccccc4[nH]c3c2[nH]1`: in [1], the IC50 is more than 100 µM.

In general, inhibition refers to the relative decrease from the control value, in per cent. The low end stands for a weak effect, the high end for a strong effect. As for `CCOC(=O)c1cc2ccc3c4cccc(Cl)c4[nH]c3c2[nH]1`, the outcome in assay [2], in assay [3], in assay [6], in assay [7], in assay [8] and in [9] was inactive. The outcome in [10] and in assay [11] was inactive. Also, the inhibition in assay [4] was 50%; in [5] it was 90%. The molecule further registered an IC50 in assay [1] of 15 µM.

Molecule `CCOC(=O)c1cc2ccc3c4cc(Cl)ccc4[nH]c3c2[nH]1` gave an IC50 in assay [1] of more than 100 µM.

`CCOC(=O)c1cc2ccc3c4cc(OC)ccc4[nH]c3c2[nH]1` showed an IC50 in assay [1] of more than 100 µM.

`CCOC(=O)c1cc2ccc3c([nH]c4cccc(Cl)c43)c2[nH]1` yielded a concentration for half-maximal inhibition (IC50) in assay [1] of more than 100 µM.

Values taken from ChEMBL document CHEMBL1141588, “Pyrrolo[2,3-a]carbazoles as potential cyclin dependent kinase 1 (CDK1) Inhibitors. Synthesis, biological evaluation, and binding mode through docking simulations” (J Med Chem, 2008).
